Measurements taken from ChEMBL document CHEMBL1147063, “Diazonamide toxins reveal an unexpected function for ornithine delta-amino transferase in mitotic cell division” (2007).
Activity calls are given as the source filed them. No cut-off for these calls is given here.

What was measured:
[1] = target: T1, Ornithine aminotransferase, mitochondrial (Homo sapiens) (UniProt P04181); assay: Binding affinity to ornithine delta-amino transferase in human HeLa cells by silver stained SDS/PAGE method; format: cell-based
T1 sequence (whole entry): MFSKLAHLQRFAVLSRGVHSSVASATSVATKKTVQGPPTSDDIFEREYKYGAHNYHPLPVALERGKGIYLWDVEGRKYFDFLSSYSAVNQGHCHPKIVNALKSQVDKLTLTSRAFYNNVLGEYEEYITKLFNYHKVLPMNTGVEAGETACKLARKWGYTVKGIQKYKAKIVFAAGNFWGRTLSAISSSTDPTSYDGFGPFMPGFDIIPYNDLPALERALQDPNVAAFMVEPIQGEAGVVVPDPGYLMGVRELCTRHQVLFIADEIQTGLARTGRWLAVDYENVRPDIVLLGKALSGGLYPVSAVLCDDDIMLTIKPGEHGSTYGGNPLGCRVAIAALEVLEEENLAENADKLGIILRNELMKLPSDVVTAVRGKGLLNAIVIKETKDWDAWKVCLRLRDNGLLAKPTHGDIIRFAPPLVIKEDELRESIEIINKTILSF
Outline: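 HeLa nuclear extract, dialysed into buffer B (20 mM Hepes-KOH pH 7.5, 10 mM KCl, 1.5 mM MgCl₂, EDTA, EGTA, DTT, PMSF, plus 150 mM NaCl) with 0.1% Nonidet P-40. Extract fractionated on Hitrap Q anion exchange; fractions incubated overnight at 4°C with biotinylated probe precoupled to avidin agarose. Bound proteins resolved by silver-stained SDS/PAGE; specific ~50 kDa bands identified by mass spectrometry.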

[2] = Binding affinity to tubulin
[3] = target: T2, Ornithine aminotransferase, mitochondrial (Mus musculus) (UniProt P29758); assay: Inhibition of ornithine delta-amino transferase activity in mouse liver mitochondria
T2 sequence (whole entry): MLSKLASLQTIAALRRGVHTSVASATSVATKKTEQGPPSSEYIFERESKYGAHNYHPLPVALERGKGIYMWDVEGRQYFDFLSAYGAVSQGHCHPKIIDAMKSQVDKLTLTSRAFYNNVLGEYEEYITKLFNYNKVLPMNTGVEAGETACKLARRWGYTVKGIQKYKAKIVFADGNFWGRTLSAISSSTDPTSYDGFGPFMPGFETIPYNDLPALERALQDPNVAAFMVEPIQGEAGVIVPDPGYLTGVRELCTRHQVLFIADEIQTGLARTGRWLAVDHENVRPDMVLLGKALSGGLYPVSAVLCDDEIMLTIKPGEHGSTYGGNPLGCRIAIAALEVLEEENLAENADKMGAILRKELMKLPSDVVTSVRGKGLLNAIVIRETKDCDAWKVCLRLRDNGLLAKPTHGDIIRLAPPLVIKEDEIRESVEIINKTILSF
Outline: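 Crude OAT prepared from mouse liver. Enzyme added last with a compound dilution series; shaken at 37°C for 20 min. Δ¹-pyrroline-5-carboxylate detected by reaction with o-aminobenzaldehyde; absorbance read at 443.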

U2OS = assay: Cell cycle arrest in human U2OS cells assessed as abnormal spindle structure formation at 30 nM after 16 hrs; format: functional, cell-based
HeLa [4] = assay: Cell cycle arrest in human HeLa cells assessed as phosphorylated histone H3 level at 30 nM after 24 hrs; format: functional, cell-based
Outline: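 HeLa cells dosed with 30 nM compound for a time course. Cell extracts immunoblotted for phosphorylated histone H3 as mitotic marker, with actin as loading reference.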

HeLa [5] = assay: Cell cycle arrest in human HeLa cells assessed as abnormal spindle structure formation at 30 nM after 24 hrs; format: functional, cell-based
Outline: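 HeLa cells grown 24 h with or without 30 nM compound, then fixed in 4% formaldehyde. Stained with anti-α-tubulin monoclonal (1:1,000) and DAPI; spindle and nuclear morphology imaged by confocal microscopy. Abnormal mono-/multipolar spindles and multinucleate cells counted as a percentage of cells.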

HeLa [6] = assay: Cell cycle arrest in human HeLa cells by accumulation at 4N stage at 30 nM after 24 hrs; format: functional
Outline: (§1)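 HeLa cells exposed to 30 nM compound for the indicated times. DNA content measured by FACS to score 2N versus tetraploid (4N) populations.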

HeLa [7] = assay: Cell cycle arrest in human HeLa cells by accumulation at 2N stage at 30 nM after 24 hrs; format: functional; outline: as §1
Xenopus = assay: Effect on RanGTP L43E mutant-stimulated microtubule aster formations in Xenopus egg extract
HeLa [8] = assay: Antimitotic activity in human HeLa cells; format: functional, cell-based
[9] = test system: Ornithine aminotransferase, mitochondrial (Xenopus laevis); assay: Binding affinity to ornithine delta-amino transferase in RanGTP L43E mutant pre-treated Xenopus egg extracts; settings: egg extract

Row | Structure (SMILES) | Activity [1] | Activity [2] | Activity [3] | further results
1 | CC(CCCCNC(=O)CCCC[C@@H]1SC[C@@H]2NC(=O)N[C@@H]21)[C@H](O)C(=O)N[C@H]1Cc2ccc3c(c2)[C@]2(C4=C(c5nc(Cl)c(-c6c(Cl)[nH]c7ccccc67)o5)N=C(O4)[C@H](C(C)C)NC1=O)c1ccccc1O[C@@H]2O3 (stereo partly specified) | inactive | inactive | – | –
2 | C#CC(N)CCC(=O)O (stereo unspecified) | – | – | Active | –
3 | CC(C)[C@H](O)C(=O)N[C@H]1Cc2ccc3c(c2)[C@]24C5=C(N=C(O5)[C@H](C(C)C)NC1=O)c1nc(Cl)c(o1)-c1c(Cl)[nH]c5cccc(c15)-c1cccc2c1N[C@@H]4O3 | – | – | inactive | Activity (U2OS): Active; Activity (HeLa [4]): Active; Activity (HeLa [5]): Active
4 | [H][C@]12Nc3c4cccc3[C@]13C1=C(N=C(O1)[C@H](C(C)C)NC(=O)[C@@H](NC(=O)[C@@H](O)C(C)C)Cc1ccc(c3c1)O2)c1nc(Cl)c(o1)-c1c(Cl)[nH]c2cccc-4c12 [DIAZONAMIDE A] | – | – | – | Activity (HeLa [6]): 85.69%; Activity (HeLa [7]): 6.9%
5 | CC(CCCCNC(=O)CCCC[C@@H]1SC[C@@H]2NC(=O)N[C@@H]21)[C@H](O)C(=O)N[C@H]1Cc2ccc3c(c2)[C@]24C5=C(N=C(O5)[C@H](C(C)C)NC1=O)c1nc(Cl)c(o1)-c1c(Cl)[nH]c5cccc(c15)-c1cccc2c1O[C@@H]4O3 (stereo partly specified) | Active | inactive | inactive | Activity (Xenopus): Active; Activity (HeLa [8]): Active; Activity [9]: inactive
6 | CC(C)[C@H](O)C(=O)N[C@H]1Cc2ccc3c(c2)[C@]24C5=C(N=C(O5)[C@H](C(C)C)NC1=O)c1nc(Cl)c(o1)-c1c(Cl)[nH]c5cccc(c15)-c1cccc2c1O[C@@H]4O3 | – | – | inactive | –
